Calls of active or inactive are those of the source.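 How the source made its calls, unless noted: active means current rise at least 3 SD above the untreated control mean in each of two repeat wells; inactive means the rest.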

One assay deals with Potassium voltage-gated channel subfamily KQT member 2 (Rattus norvegicus) (UniProt O88943). The assay is described as follows: rat KCNQ2 channel potentiation, selectivity assay for KCNQ1 potentiator project, KCNQ2-CHO-K1 cells (AID 493009;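 active means mean duplicate potentiation above the buffer control mean plus 5 SD of buffer wells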;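 further: assay conditions were tuned for KCNQ1 rather than KCNQ2 modulators; signal is max minus min fluorescence divided by baseline after thallium stimulus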). The conditions noted are these: FluxOR thallium flux fluorescence, at 10 µM; hits give high values, scaled: buffer 0, activator control 100.
Potassium voltage-gated channel subfamily KQT member 2 (Rattus norvegicus), sequence (O88943 whole entry, looked up): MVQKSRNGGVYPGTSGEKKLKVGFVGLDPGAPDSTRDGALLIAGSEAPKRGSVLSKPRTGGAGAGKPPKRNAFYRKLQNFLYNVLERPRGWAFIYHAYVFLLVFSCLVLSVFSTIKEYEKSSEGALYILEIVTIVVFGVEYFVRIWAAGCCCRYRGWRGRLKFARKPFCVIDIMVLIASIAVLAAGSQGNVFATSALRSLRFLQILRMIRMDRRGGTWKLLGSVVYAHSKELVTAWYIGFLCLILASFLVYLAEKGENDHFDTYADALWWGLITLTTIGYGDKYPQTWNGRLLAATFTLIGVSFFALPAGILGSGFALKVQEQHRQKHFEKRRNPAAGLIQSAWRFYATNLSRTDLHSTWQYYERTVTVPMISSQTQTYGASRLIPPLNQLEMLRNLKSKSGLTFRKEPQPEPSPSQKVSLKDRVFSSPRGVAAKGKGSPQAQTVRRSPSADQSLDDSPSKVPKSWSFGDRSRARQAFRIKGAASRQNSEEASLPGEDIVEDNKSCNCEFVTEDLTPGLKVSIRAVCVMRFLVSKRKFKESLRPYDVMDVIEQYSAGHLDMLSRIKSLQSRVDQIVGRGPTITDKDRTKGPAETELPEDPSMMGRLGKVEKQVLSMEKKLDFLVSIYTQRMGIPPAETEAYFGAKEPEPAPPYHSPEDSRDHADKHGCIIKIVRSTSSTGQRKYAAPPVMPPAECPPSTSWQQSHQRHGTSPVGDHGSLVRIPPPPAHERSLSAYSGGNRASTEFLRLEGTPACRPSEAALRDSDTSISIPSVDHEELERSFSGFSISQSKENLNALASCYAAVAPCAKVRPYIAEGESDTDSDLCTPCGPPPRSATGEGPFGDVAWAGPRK
`CCCSC(=S)c1c(C)[nH]n(-c2ccccc2)c1=O`: the potentiation is 432% (active).
As to `Cc1ccc2c(c1)c(C)c(C)n2CC(O)CN1CCCCC1C` (stereo not drawn), the outcome was inactive.
Turning to `Cc1ccc(Cl)cc1N1CCN(C(=O)c2ccc(CN3CCOCC3)cc2)CC1`, the outcome was inactive.
Still for that read-out and setting: with `COc1ccc(C(=O)Nc2ccnn2C2CCN(Cc3ccncc3)CC2)cc1` the entry was “inactive”.
In the case of `O=c1cc(-c2c(F)c(F)c(F)c(F)c2F)oc2ccccc12`, the result was inactive.
As to `Cc1ccc(C(=O)OCC(=O)Nc2sc3c(c2C#N)CCCC3)cc1NC(=O)c1ccco1`, the outcome was inactive.
Still for that read-out and setting: as for `CN1C(=O)C2(Oc3ccccc3C3CC(c4ccccc4)=NN32)c2ccccc21` (stereo not drawn), the entry is “inactive”; as for `CC(NC(=O)c1ccncc1)C(C)(C)C` (stereo not drawn), “inactive”.
As for `CCCCOC(=O)c1cc(C)nc2ccc(Br)cc12`, the potentiation is 320% (active).
For `CC(C)(C)NC(=O)C(=O)NNC(=O)COc1ccc(Br)cc1`, the potentiation was 215% (active).
Same read-out and setting: as for `C=CCN(CC=C)C(=S)NC(=O)c1ccc([N+](=O)[O-])cc1`, the figure is 359% (active); as for `CCc1nnc(SCC(=O)Nc2nnc(C)s2)n1CC1CCCO1` (stereo not drawn), 274% (active).
The same measure, in the same setting: as for `Cc1ccccc1OCC(=O)N=Nc1c(O)n(C)c2ccccc12`, the figure is 188% (active).
Take `Cc1ccc(C)c(S(=O)(=O)NCC(=O)N2CCCC2)c1`: the result was inactive.
Turning to `COC(=O)c1c(N2C(=O)CC(Sc3ncccc3C(=O)O)C2=O)sc(C)c1C` (stereo not drawn), the outcome was inactive.
As for `Cc1ccc(CN2C(=O)CC(Nc3ccc(N4CCOCC4)cc3)C2=O)cc1` (stereo not drawn), the result was inactive.
On the same count and under the same terms, with `CCOc1ccc(NC(=O)CN(C)C(=O)c2c(-c3c(F)cccc3Cl)noc2C)cc1OCC` the entry was “inactive”.
Turning to `Oc1c(Br)cc(Cl)cc1C=Nc1ccccc1Br`, the potentiation was 310% (active).
The same measure, in the same setting: as for `CCOC(=S)NC(=O)c1sc2ccccc2c1Cl`, the figure is 404% (active).
As to `O=C(CCN1CCCCCC1)Nc1ccc(F)cc1`, the outcome was inactive.
In the case of `Cc1ccc(/C=C/C(=O)c2ccccc(=O)c2O)c(C)c1`, the potentiation was 280% (active).
Turning to `CCc1ccc(C2c3[nH]c4ccccc4c3CCN2C(=O)CNC(N)=O)cc1` (stereo not drawn), the potentiation was 156% (active).
For `Cc1ccc2cc3cc(C(=O)NC4CC4)oc3nc2c1`, the result was inactive.
In the case of `Cc1cccc(NC(=O)c2ccc(COc3ccccc3[N+](=O)[O-])o2)n1`, the result was inactive.
`OCCCCNCc1ccc(OCc2ccc(Cl)cc2)cc1`: the potentiation was 332% (active).
Regarding `Cc1ccc2nc3c(cc(C(=O)NCC4CCCO4)c(=N)n3C3CCCC3)c(=O)n2c1` (stereo not drawn), the outcome was inactive.
Same read-out and setting: with `O=C(O)c1ccccc1NS(=O)(=O)c1cccc(-n2sc3ccccc3c2=O)c1` the entry was “inactive”.
Turning to `Cn1c(=O)c2nc3ccccc3nc2n(C)c1=O`, the potentiation is 184% (active).
For `COc1ccc(-n2c(=S)[nH]c3c(oc4ccccc43)c2=O)cc1`, the result was inactive.
Same read-out and setting: as for `Cc1ccc(S(=O)(=O)NCC(c2ccc3c(c2)OCO3)N2CCOCC2)cc1` (stereo not drawn), the entry is “inactive”.
Take `Cc1ccc(C(=O)N/C(=C\c2ccc(-c3ccccc3[N+](=O)[O-])o2)C(=O)NCCCN2CCOCC2)cc1`: the result was inactive.
In the case of `COc1cc(OC)cc(C(=O)Nc2nnc(SCC(=O)NCc3ccco3)s2)c1`, the potentiation was 158% (active).
Regarding `Cc1cc(C)n(-c2nc(NCCN(C)C)c3c4c(sc3n2)COC(C)(C)C4)n1`, the result was inactive.
The same measure, in the same setting: with `O=C(NN=C1CCCCCC1)c1cc(-c2ccccc2)nc2ccccc12` the entry was “inactive”.
As to `O=C(NC(=S)N1CCN(c2ccc(C(F)(F)F)cc2[N+](=O)[O-])CC1)c1cccs1`, the potentiation is 215% (active).
Regarding `COc1cc(CN(C)CC2CCCN(CCc3cccc(C(F)(F)F)c3)C2)ccc1O` (stereo not drawn), the outcome was inactive.
Consider `Oc1c(N=NC(=S)Nc2ccccc2F)c2ccccc2n1Cc1ccccc1F`, for which the potentiation is 169% (active).
Consider `Cc1ccc(-c2nc3ccc(Cl)cc3c(=O)n2O)cc1`, for which the potentiation was 523% (active).
With `CN(C)/C=N/S(=O)(=O)c1cccn1-c1ncc(C(F)(F)F)cc1Cl`, the result was inactive.

The target of a further assay is Potassium voltage-gated channel subfamily KQT member 1 (Homo sapiens) (UniProt P51787). Briefly: KCNQ1 channel current potentiators, confirmation, orthogonal assay for KCNQ1 potentiator project, IonWorks patch clamp, KCNQ1-CHO cells (AID 493184). Particulars: automated patch clamp current, at 10 µM; hits give high values. In outline: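 Test system: KCNQ1-expressing CHO cells. Medium: pH 7.4 external bath. Probe or stimulus: voltage step from -90 mV holding to +40 mV, 2,000 ms. Compound: 10 µM final, single point. Detection: automated perforated-patch electrophysiology. Read-out: percent current increase versus pre-compound level. Repeats: two replicates.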
Potassium voltage-gated channel subfamily KQT member 1 (Homo sapiens), sequence (P51787 whole entry, looked up): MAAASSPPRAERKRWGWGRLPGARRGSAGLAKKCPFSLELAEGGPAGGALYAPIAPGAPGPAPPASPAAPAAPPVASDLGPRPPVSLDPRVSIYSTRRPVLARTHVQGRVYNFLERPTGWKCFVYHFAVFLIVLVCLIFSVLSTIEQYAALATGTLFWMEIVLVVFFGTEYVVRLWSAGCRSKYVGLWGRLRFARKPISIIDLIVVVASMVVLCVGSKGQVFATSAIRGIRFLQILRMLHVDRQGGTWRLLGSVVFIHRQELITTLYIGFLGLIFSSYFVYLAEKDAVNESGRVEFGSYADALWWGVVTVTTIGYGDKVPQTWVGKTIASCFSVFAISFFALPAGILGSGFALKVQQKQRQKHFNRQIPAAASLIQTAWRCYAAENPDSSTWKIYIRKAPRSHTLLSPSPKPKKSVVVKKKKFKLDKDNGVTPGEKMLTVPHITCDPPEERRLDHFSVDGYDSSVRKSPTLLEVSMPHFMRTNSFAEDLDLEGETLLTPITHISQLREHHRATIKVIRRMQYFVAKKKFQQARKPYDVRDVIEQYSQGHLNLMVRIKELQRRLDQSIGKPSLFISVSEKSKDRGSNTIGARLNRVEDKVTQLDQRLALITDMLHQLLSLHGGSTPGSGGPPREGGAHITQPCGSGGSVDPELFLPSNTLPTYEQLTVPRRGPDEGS
(In general: In patch-clamp work, channel activity is measured electrically.)
With `CCCSC(=S)c1c(C)[nH]n(-c2ccccc2)c1=O`, the outcome was inactive.
For the compound `Cc1ccc2c(c1)c(C)c(C)n2CC(O)CN1CCCCC1C` (stereo not drawn), the result was inactive.
Turning to `Cc1ccc(Cl)cc1N1CCN(C(=O)c2ccc(CN3CCOCC3)cc2)CC1`, the result was inactive.
Still for that read-out and setting: as for `COc1ccc(C(=O)Nc2ccnn2C2CCN(Cc3ccncc3)CC2)cc1`, the entry is “inactive”.
For the compound `O=c1cc(-c2c(F)c(F)c(F)c(F)c2F)oc2ccccc12`, the result was inactive.
On to `Cc1ccc(C(=O)OCC(=O)Nc2sc3c(c2C#N)CCCC3)cc1NC(=O)c1ccco1`, for which the outcome was inactive.
`CN1C(=O)C2(Oc3ccccc3C3CC(c4ccccc4)=NN32)c2ccccc21` (stereo not drawn): the result was inactive.
Same read-out and setting: as for `CC(NC(=O)c1ccncc1)C(C)(C)C` (stereo not drawn), the entry is “inactive”.
For the compound `CCCCOC(=O)c1cc(C)nc2ccc(Br)cc12`, the result was inactive.
Regarding `CC(C)(C)NC(=O)C(=O)NNC(=O)COc1ccc(Br)cc1`, the result was inactive.
Still for that read-out and setting: as for `C=CCN(CC=C)C(=S)NC(=O)c1ccc([N+](=O)[O-])cc1`, the entry is “inactive”; as for `CCc1nnc(SCC(=O)Nc2nnc(C)s2)n1CC1CCCO1` (stereo not drawn), “inactive”; as for `Cc1ccccc1OCC(=O)N=Nc1c(O)n(C)c2ccccc12`, “inactive”.
On the same count and under the same terms, with `Cc1ccc(C)c(S(=O)(=O)NCC(=O)N2CCCC2)c1` the entry was “inactive”; with `COC(=O)c1c(N2C(=O)CC(Sc3ncccc3C(=O)O)C2=O)sc(C)c1C` (stereo not drawn), “inactive”; with `Cc1ccc(CN2C(=O)CC(Nc3ccc(N4CCOCC4)cc3)C2=O)cc1` (stereo not drawn), “inactive”.
Still for that read-out and setting: as for `CCOc1ccc(NC(=O)CN(C)C(=O)c2c(-c3c(F)cccc3Cl)noc2C)cc1OCC`, the entry is “inactive”.
Take `Oc1c(Br)cc(Cl)cc1C=Nc1ccccc1Br`: the outcome was inactive.
Turning to `CCOC(=S)NC(=O)c1sc2ccccc2c1Cl`, the outcome was inactive.
Same read-out and setting: with `O=C(CCN1CCCCCC1)Nc1ccc(F)cc1` the entry was “inactive”; with `Cc1ccc(/C=C/C(=O)c2ccccc(=O)c2O)c(C)c1`, “inactive”.
Same read-out and setting: with `CCc1ccc(C2c3[nH]c4ccccc4c3CCN2C(=O)CNC(N)=O)cc1` (stereo not drawn) the entry was “inactive”; with `Cc1ccc2cc3cc(C(=O)NC4CC4)oc3nc2c1`, “inactive”.
Still for that read-out and setting: with `Cc1cccc(NC(=O)c2ccc(COc3ccccc3[N+](=O)[O-])o2)n1` the entry was “inactive”; with `OCCCCNCc1ccc(OCc2ccc(Cl)cc2)cc1`, “inactive”; with `Cc1ccc2nc3c(cc(C(=O)NCC4CCCO4)c(=N)n3C3CCCC3)c(=O)n2c1` (stereo not drawn), “inactive”.
Regarding `O=C(O)c1ccccc1NS(=O)(=O)c1cccc(-n2sc3ccccc3c2=O)c1`, the outcome was inactive.
For the compound `Cn1c(=O)c2nc3ccccc3nc2n(C)c1=O`, the outcome was inactive.
`COc1ccc(-n2c(=S)[nH]c3c(oc4ccccc43)c2=O)cc1`: the result was inactive.
For the compound `Cc1ccc(S(=O)(=O)NCC(c2ccc3c(c2)OCO3)N2CCOCC2)cc1` (stereo not drawn), the result was inactive.
As to `Cc1ccc(C(=O)N/C(=C\c2ccc(-c3ccccc3[N+](=O)[O-])o2)C(=O)NCCCN2CCOCC2)cc1`, the result was inactive.
On the same count and under the same terms, as for `COc1cc(OC)cc(C(=O)Nc2nnc(SCC(=O)NCc3ccco3)s2)c1`, the entry is “inactive”; as for `Cc1cc(C)n(-c2nc(NCCN(C)C)c3c4c(sc3n2)COC(C)(C)C4)n1`, “inactive”.
In the case of `O=C(NN=C1CCCCCC1)c1cc(-c2ccccc2)nc2ccccc12`, the outcome was inactive.
The same measure, in the same setting: with `O=C(NC(=S)N1CCN(c2ccc(C(F)(F)F)cc2[N+](=O)[O-])CC1)c1cccs1` the entry was “inactive”; with `COc1cc(CN(C)CC2CCCN(CCc3cccc(C(F)(F)F)c3)C2)ccc1O` (stereo not drawn), “inactive”.
Regarding `Oc1c(N=NC(=S)Nc2ccccc2F)c2ccccc2n1Cc1ccccc1F`, the outcome was inactive.
In the case of `Cc1ccc(-c2nc3ccc(Cl)cc3c(=O)n2O)cc1`, the result was inactive.
For `CN(C)/C=N/S(=O)(=O)c1cccn1-c1ncc(C(F)(F)F)cc1Cl`, the result was inactive.

For the origin of these results see PubChem BioAssay.
